ChEMBL document CHEMBL1123507, “Antipicornavirus activity of substituted phenoxybenzenes and phenoxypyridines” (J Med Chem, 1986)
≈ marks a conversion by molar mass, not a printed value.

Columns and labels:
HeLa = assay: Cytotoxicity concentration in HeLa cells; assay type: cell-based; details: human
Procedure, shortened: (§1)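 HeLa monolayers were seeded at (1.0-1.3) × 10^5 cells/well, grown 24 h at 36 °C in 5% CO2 to 60–75% cover, then refed with maintenance medium (1-2% heat-inactivated FCS) containing two-fold serial compound dilutions made from a 200 μg/mL stock in Me2SO/medium, with final Me2SO ≤0.1%. Cells were challenged with 10-100 TCID50 virus, and CPE was read microscopically at 48 and 72 h. MIC50 was the lowest concentration giving ≥50% CPE reduction versus virus control. Cytotoxicity was the lowest concentration causing cell death, a growth change or a morphology change in uninfected cultures.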

Coxsackievirus [1] = assay: Ratio of the MIC50 of 6-(4-Nitro-phenoxy)-nicotinonitrile compared to compound obtained in the same test for coxsackie A21; assay type: functional
Procedure, shortened: (§2)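 Relative activity was calculated as the MIC50 of the positive control 5-cyano-2-(4-nitrophenoxy)pyridine divided by the MIC50 of the test compound. Both were measured in parallel in the same HeLa CPE test (48/72 h microscopic reading) against RV-1A, RV-2 or coxsackievirus A21.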

Coxsackievirus [2] = assay: Lowest concentration to reduce viral effect by 50% or more against coxsackie virus A21; assay type: functional; procedure, shortened: as §1
Enterovirus [3] = assay: Lowest concentration to reduce viral effect by 50% or more against Rhinovirus (RV)-2; assay type: functional; procedure, shortened: as §1
Enterovirus [4] = assay: Ratio of the MIC50 of 6-(4-Nitro-phenoxy)-nicotinonitrile compared to compound obtained in the same test for Rhinovirus (RV)-2; assay type: functional; procedure, shortened: as §2
Enterovirus [5] = assay: Lowest concentration to reduce viral effect by 50% or more against Rhinovirus (RV)-1A; assay type: functional; procedure, shortened: as §1
Enterovirus [6] = assay: Ratio of the MIC50 of 6-(4-Nitro-phenoxy)-nicotinonitrile compared to compound obtained in the same test for Rhinovirus (RV)-1A; assay type: functional; procedure, shortened: as §2
Enterovirus [7] = assay: Compound was evaluated for inhibition of rhinovirus RV-Hanks 75%; assay type: functional
Enterovirus [8] = assay: Compound was evaluated for inhibition of rhinovirus RV-Hanks at a dose of 50 ug/mL by < 50%; assay type: functional

Row | MIC50 (Coxsackievirus [2]) [µM] | MIC50 (Enterovirus [3]) [µM] | MIC50 (Enterovirus [5]) [µM] | Compound | Toxicity (HeLa) [µM] | Relative activity (Coxsackievirus [1]) | Relative activity (Enterovirus [4]) | Relative activity (Enterovirus [6]) | Inhibition (Enterovirus [7]) [%] | inhibition at 50 µg/mL (Enterovirus [8]) [%]
1 | 12 (≈ 3.18 µg/mL) | 24 (≈ 6.36 µg/mL) | 47 (≈ 12.5 µg/mL) | N#Cc1cccnc1Oc1ccc(Cl)c(Cl)c1 | > 189 | 1.1 | 1.1 | 0.55 |  | 
2 | 8.1 (≈ 2.5 µg/mL) | 0.26 (≈ 0.0804 µg/mL) | 0.52 (≈ 0.161 µg/mL) | N#Cc1cc([N+](=O)[O-])ccc1Oc1cccc(Cl)c1Cl | > 65 | 3.2 | 50 | 25 |  | 
3 | 76.2 (≈ 25 µg/mL) | 38.1 (≈ 12.5 µg/mL) | 19 (≈ 6.23 µg/mL) | O=C(O)c1cc([N+](=O)[O-])ccc1Oc1ccc(Cl)c(Cl)c1 | 305 | 0.34 | 1.4 | 2.7 |  | 
4 | 9 (≈ 2.58 µg/mL) | 9 (≈ 2.58 µg/mL) | 4 (≈ 1.14 µg/mL) | CSc1ccc(Oc2ccc(Cl)c(Cl)c2)nc1 | 87 | 4.6 | 5.8 | 6.5 |  | 
5 | 4 (≈ 1.28 µg/mL) | 16 (≈ 5.1 µg/mL) | 4 (≈ 1.28 µg/mL) | Clc1ccc(Oc2ccc(Br)cn2)cc1Cl | 78 | 6.5 | 1.6 | 6.5 |  | 
6 | 12 (≈ 3.18 µg/mL) | 12 (≈ 3.18 µg/mL) | 24 (≈ 6.36 µg/mL) | N#Cc1ccnc(Oc2ccc(Cl)c(Cl)c2)c1 | > 189 | 1.1 | 2.2 | 1.1 |  | 
7 | 54 (≈ 12.5 µg/mL) | 54 (≈ 12.5 µg/mL) | 54 (≈ 12.5 µg/mL) | N#Cc1ccc(Oc2ccc(Cl)cc2)nc1 | > 433 | 0.48 | 2 | 1.9 |  | 
8 | 3.9 (≈ 1.2 µg/mL) | 2 (≈ 0.616 µg/mL) | 8.1 (≈ 2.5 µg/mL) | N#Cc1cc([N+](=O)[O-])ccc1Oc1cccc(C(F)(F)F)c1 | 41 | 5.3 | 25.9 | 1.6 |  | 
9 | 0.41 (≈ 0.131 µg/mL) | 0.94 (≈ 0.3 µg/mL) | 1.6 (≈ 0.511 µg/mL) | N#Cc1cc([N+](=O)[O-])ccc1Oc1ccccc1Br | > 31 | 3.3 | 11.1 | 12.9 |  | 
10 | 10.8 (≈ 3.14 µg/mL) | 1.1 (≈ 0.319 µg/mL) | 4.3 (≈ 1.25 µg/mL) | N#Cc1cc([N+](=O)[O-])ccc1Oc1cccc2ccccc12 | > 172 | 1.2 | 11.8 | 6 |  | 
11 | 60 (≈ 12.6 µg/mL) | 30 (≈ 6.31 µg/mL) | 60 (≈ 12.6 µg/mL) | Cc1ccc(Oc2ccc(C#N)cn2)cc1 | 476 | 0.43 | 1.7 | 0.43 |  | 
12 | 2.3 (≈ 0.607 µg/mL) | 9.5 (≈ 2.51 µg/mL) | 9.5 (≈ 2.51 µg/mL) | N#Cc1ccc(Oc2ccc(Cl)c(Cl)c2)cc1 | 24 | 11.3 | 2.7 | 2.7 |  | 
13 | 2.7 (≈ 0.649 µg/mL) | 5.4 (≈ 1.3 µg/mL) | 5.4 (≈ 1.3 µg/mL) | N#Cc1cc([N+](=O)[O-])ccc1Oc1ccccc1 | > 42 | 0.96 | 3.8 | 3.8 |  | 
14 | 5.7 (≈ 1.54 µg/mL) | 11.6 (≈ 3.13 µg/mL) | 46.3 (≈ 12.5 µg/mL) | COc1ccc(Oc2ccc([N+](=O)[O-])cc2C#N)cc1 | 93 | 2.2 | 2.2 | 0.56 |  | 
15 | 0.88 (≈ 0.25 µg/mL) | 22 (≈ 6.25 µg/mL) | 4.6 (≈ 1.31 µg/mL) | O=[N+]([O-])c1ccc(Oc2ccc(Cl)c(Cl)c2)cc1 | 352 | 5.9 | 2.4 | 5.6 | 65 | 30
16 | 4.1 (≈ 1.3 µg/mL) | 0.79 (≈ 0.251 µg/mL) | 0.79 (≈ 0.251 µg/mL) | CS(=O)(=O)c1ccc(Oc2ccc(Cl)c(Cl)c2)cc1 | 158 | 3.2 | 32.8 | 32.8 | 85 | 10
17 | 5.7 (≈ 1.57 µg/mL) | 4.5 (≈ 1.24 µg/mL) | 4.5 (≈ 1.24 µg/mL) | N#Cc1cc([N+](=O)[O-])ccc1Oc1ccccc1Cl | 45 | 2.38 | 4.6 | 4.6 |  | 
18 | 18.9 (≈ 5.01 µg/mL) | 9.4 (≈ 2.49 µg/mL) | 9.4 (≈ 2.49 µg/mL) | N#Cc1ccc(Oc2ccc([N+](=O)[O-])cc2C#N)cc1 | > 38 | 0.33 | 1.1 | 2.2 |  | 

Row | MIC50 (Coxsackievirus [2]) [µM] | MIC50 (Enterovirus [3]) [µM] | MIC50 (Enterovirus [5]) [µM] | Compound | Toxicity (HeLa) [µM] | Relative activity (Coxsackievirus [1]) | Relative activity (Enterovirus [4]) | Relative activity (Enterovirus [6]) | Inhibition (Enterovirus [7]) [%] | inhibition at 50 µg/mL (Enterovirus [8]) [%]
19 | 7.6 (≈ 2.49 µg/mL) | 1 (≈ 0.327 µg/mL) | 1.9 (≈ 0.622 µg/mL) | CS(=O)(=O)c1ccc(Oc2ccc(Br)cc2)cc1 | 38 | 2.5 | 19.7 | 9.8 |  | 
20 | 2.2 (≈ 0.622 µg/mL) | 4.4 (≈ 1.24 µg/mL) | 4.4 (≈ 1.24 µg/mL) | CS(=O)(=O)c1ccc(Oc2ccc(Cl)cc2)cc1 | 44 | 11.8 | 5.9 | 11.8 |  | 
21 | 0.85 (≈ 0.249 µg/mL) | 21.3 (≈ 6.25 µg/mL) | 42.7 (≈ 12.5 µg/mL) | CS(=O)(=O)c1ccc(Oc2ccc([N+](=O)[O-])cc2)cc1 | 171 | 6.1 | 2.4 | 1.2 |  | 
22 | 2 (≈ 0.53 µg/mL) | 19 (≈ 5.04 µg/mL) | 5 (≈ 1.33 µg/mL) | N#Cc1ccc(Oc2ccc(Cl)c(Cl)c2)nc1 | 377 | 13 | 2.7 | 4.1 |  | 
23 | 2 (≈ 0.616 µg/mL) | 1 (≈ 0.308 µg/mL) | 10 (≈ 3.08 µg/mL) | N#Cc1cc([N+](=O)[O-])ccc1Oc1ccc(C(F)(F)F)cc1 | 162 | 13 | 13 | 1.3 |  | 
24 | 16.2 (≈ 5.01 µg/mL) | 0.52 (≈ 0.161 µg/mL) | 3.9 (≈ 1.21 µg/mL) | N#Cc1cc([N+](=O)[O-])ccc1Oc1c(Cl)cccc1Cl | > 65 | 0.8 | 25 | 5.3 |  | 
25 | 3.5 (≈ 0.988 µg/mL) | 11.1 (≈ 3.13 µg/mL) | 22.2 (≈ 6.27 µg/mL) | CC(=O)c1ccc(Oc2ccc([N+](=O)[O-])cc2C#N)cc1 | > 177 | 0.68 | 1.2 | 0.59 |  | 
26 | 3.9 (≈ 1.21 µg/mL) | 0.52 (≈ 0.161 µg/mL) | 0.97 (≈ 0.3 µg/mL) | N#Cc1cc([N+](=O)[O-])ccc1Oc1ccc(Cl)cc1Cl | > 324 | 13.3 | 49.8 | 85.6 |  | 
27 | 4.6 (≈ 1.24 µg/mL) | 9.3 (≈ 2.51 µg/mL) | 23 (≈ 6.22 µg/mL) | COc1cccc(Oc2ccc([N+](=O)[O-])cc2C#N)c1 | > 185 | 2.8 | 1.4 | 1.1 |  | 
28 | 3.6 (≈ 0.989 µg/mL) | 2.8 (≈ 0.769 µg/mL) | 1.4 (≈ 0.385 µg/mL) | N#Cc1cc([N+](=O)[O-])ccc1Oc1ccc(Cl)cc1 | > 364 | 7.2 | 9.3 | 18.5 |  | 
29 | 2.4 (≈ 0.61 µg/mL) | 5.1 (≈ 1.3 µg/mL) | 5.1 (≈ 1.3 µg/mL) | Cc1ccc(Oc2ccc([N+](=O)[O-])cc2C#N)cc1 | 39 | 2.2 | 2 | 4.1 |  | 
30 | 7.8 (≈ 2.49 µg/mL) | 3.8 (≈ 1.21 µg/mL) | 3.8 (≈ 1.21 µg/mL) | N#Cc1cc([N+](=O)[O-])ccc1Oc1ccc(Br)cc1 | > 313 | 3.3 | 6.8 | 6.8 |  | 
31 | 90 (≈ 25 µg/mL) | 45 (≈ 12.5 µg/mL) | 22.5 (≈ 6.26 µg/mL) | COc1ccc(Oc2ccc(S(C)(=O)=O)cc2)cc1 | > 180 | 0.29 | 0.58 | 0.58 |  | 
32 | 25.4 (≈ 6.66 µg/mL) | 25.4 (≈ 6.66 µg/mL) | 50.8 (≈ 13.3 µg/mL) | Cc1ccc(Oc2ccc(S(C)(=O)=O)cc2)cc1 | 203 | 1 | 1 | 0.51 |  | 
33 | 16.2 (≈ 5.01 µg/mL) | 8.1 (≈ 2.5 µg/mL) | 16.2 (≈ 5.01 µg/mL) | N#Cc1cc([N+](=O)[O-])ccc1Oc1cc(Cl)cc(Cl)c1 | > 65 | 0.8 | 1.6 | 1.6 |  | 
34 | 1.1 (≈ 0.302 µg/mL) | 0.58 (≈ 0.159 µg/mL) | 1.1 (≈ 0.302 µg/mL) | N#Cc1cc([N+](=O)[O-])ccc1Oc1cccc(Cl)c1 | > 91 | 11.8 | 44.7 | 23.6 |  | 
35 | 2 (≈ 0.618 µg/mL) | 0.52 (≈ 0.161 µg/mL) | 0.26 (≈ 0.0804 µg/mL) | N#Cc1cc([N+](=O)[O-])ccc1Oc1cc(Cl)ccc1Cl | > 162 | 13 | 25 | 50 |  | 
